Values after ≈ are worked out from the molar mass of the structure shown.
What was measured:
Type in all cases: functional
[1] = tested on: Staphylococcus aureus; assay: Antibacterial activity against Staphylococcus aureus ATCC 29213 after 16 to 22 hrs by broth microdilution method
Summary of the method: (§1)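 Broth microdilution per the CLSI approved standard (sixth edition), using two-fold serial dilutions of compound in Mueller–Hinton broth. Stocks at 5 mg/ml in DMF. Inoculum came from a direct colony suspension adjusted by turbidity to about 5 × 10⁴ CFU/well final. Trays were incubated at 35 °C for 16–22 h. MIC is the lowest concentration completely inhibiting growth (99% inhibition).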

[2] = tested on: Streptococcus pneumoniae; assay: Antibacterial activity against erythromycin-susceptible Streptococcus pneumoniae after 16 to 22 hrs by broth microdilution method
Summary of the method: (§2)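 Streptococci tested by CLSI broth microdilution in Mueller–Hinton broth with 5% horse serum, using two-fold serial dilutions. Compounds were dissolved in DMF at 5 mg/ml (stock). Inoculum was a turbidity-adjusted direct colony suspension giving about 5 × 10⁴ CFU/well. Trays were held at 35 °C for 16–22 h. MIC is the lowest concentration completely inhibiting growth (99%).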

[3] = tested on: Streptococcus pneumoniae; assay: Antibacterial activity against efflux-mediated macrolide-resistant Streptococcus pneumoniae after 16 to 22 hrs by broth microdilution method
Summary of the method: (§3)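 Two-fold serial dilutions in microdilution trays, following the CLSI dilution standard for aerobic bacteria. Medium was Mueller–Hinton broth with 5% horse serum for streptococci. Stocks were made at 5 mg/ml in DMF. Inoculum came from a direct colony suspension adjusted by turbidity to about 5 × 10⁴ CFU/well final. Incubation was at 35 °C for 16–22 h. MIC is the lowest concentration completely inhibiting growth (99% inhibition).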

[4] = tested on: Streptococcus pneumoniae; assay: Antibacterial activity against constitutive macrolide-lincosamide-streptogramin-resistant Streptococcus pneumoniae after 16 to 22 hrs by broth microdilution method; summary of the method: as §3
[5] = tested on: Streptococcus pyogenes; assay: Antibacterial activity against erythromycin-susceptible Streptococcus pyogenes after 16 to 22 hrs by broth microdilution method; summary of the method: as §2
[6] = tested on: Streptococcus pyogenes; assay: Antibacterial activity against inducible macrolide-lincosamide-streptogramin-resistant Streptococcus pyogenes 16 to 22 hrs by broth microdilution method; summary of the method: as §3
[7] = tested on: Streptococcus pyogenes; assay: Antibacterial activity against efflux-mediated macrolide-resistance Streptococcus pyogenes after 16 to 22 hrs by broth microdilution method; summary of the method: as §3
[8] = tested on: Moraxella catarrhalis; assay: Antibacterial activity against Moraxella catarrhalis ATCC 23246 after 16 to 22 hrs by broth dilution method; summary of the method: as §1
[9] = tested on: Haemophilus influenzae; assay: Antibacterial activity against Haemophilus influenzae ATCC 49247 after 16 to 22 hrs by broth dilution method
Summary of the method: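 Microdilution trays following the CLSI standard, with two-fold serial dilutions in supplemented broth suited to H. influenzae. DMF stocks at 5 mg/ml. Inoculum prepared from a turbidity-adjusted direct colony suspension to about 5 × 10⁴ CFU/well final. Incubated at 35 °C for 16–22 h. MIC is the lowest concentration giving complete (99%) growth inhibition.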

[10] = tested on: Enterococcus faecalis; assay: Antibacterial activity against Enterococcus faecalis ATCC 29212 after 16 to 22 hrs by broth dilution method; summary of the method: as §1
[11] = tested on: Escherichia coli; assay: Antibacterial activity against Escherichia coli ATCC 25922 after 16 to 22 hrs by broth dilution method; summary of the method: as §1

Row | SMILES | MIC [1] | MIC [2] | MIC [3] | MIC [4] | MIC [5] | MIC [6] | MIC [7] | MIC [8] | MIC [9] | MIC [10] | MIC [11]
1 | CC[C@H]1OC(=O)[C@H](C)[C@@H](O[C@H]2C[C@@](C)(OC)[C@@H](O)[C@H](C)O2)[C@H](C)[C@@H](O[C@@H]2O[C@H](C)C[C@H](N(C)C)[C@H]2O)[C@](C)(O)C[C@@H](C)CN(CCCNC(=O)NC(C)c2cccc3ccccc23)[C@H](C)[C@@H](O)[C@]1(C)O (stereo partly specified) | 1 mg/L (≈ 1.01 µM) | ≤ 0.125 mg/L | 16 mg/L (≈ 16.2 µM) | 16 mg/L (≈ 16.2 µM) | ≤ 0.125 mg/L | 2 mg/L (≈ 2.02 µM) | 8 mg/L (≈ 8.09 µM) | 0.25 mg/L (≈ 0.253 µM) | 2 mg/L (≈ 2.02 µM) | 8 mg/L (≈ 8.09 µM) | 32 mg/L (≈ 32.3 µM)
2 | CC[C@H]1OC(=O)[C@H](C)[C@@H](O[C@H]2C[C@@](C)(OC)[C@@H](O)[C@H](C)O2)[C@H](C)[C@@H](O[C@@H]2O[C@H](C)C[C@H](N(C)C)[C@H]2O)[C@](C)(O)C[C@@H](C)CN(CCCN(CCC#N)C(=O)NCCc2ccccc2)[C@H](C)[C@@H](O)[C@]1(C)O | 4 mg/L (≈ 4.03 µM) | ≤ 0.125 mg/L | 64 mg/L (≈ 64.5 µM) | > 64 mg/L | ≤ 0.125 mg/L | 32 mg/L (≈ 32.2 µM) | 64 mg/L (≈ 64.5 µM) | 16 mg/L (≈ 16.1 µM) | 32 mg/L (≈ 32.2 µM) | 64 mg/L (≈ 64.5 µM) | > 64 mg/L
3 | CC[C@H]1OC(=O)[C@H](C)[C@@H](O[C@H]2C[C@@](C)(OC)[C@@H](O)[C@H](C)O2)[C@H](C)[C@@H](O[C@@H]2O[C@H](C)C[C@H](N(C)C)[C@H]2O)[C@](C)(O)C[C@@H](C)CN(CCCN(CCC#N)C(=O)NC(C)c2cccc3ccccc23)[C@H](C)[C@@H](O)[C@]1(C)O (stereo partly specified) | 2 mg/L (≈ 1.92 µM) | ≤ 0.125 mg/L | 32 mg/L (≈ 30.7 µM) | 16 mg/L (≈ 15.3 µM) | ≤ 0.125 mg/L | 8 mg/L (≈ 7.67 µM) | 8 mg/L (≈ 7.67 µM) | 0.5 mg/L (≈ 0.48 µM) | 2 mg/L (≈ 1.92 µM) | 16 mg/L (≈ 15.3 µM) | 32 mg/L (≈ 30.7 µM)
4 | CC[C@H]1OC(=O)[C@H](C)[C@@H](O[C@H]2C[C@@](C)(OC)[C@@H](O)[C@H](C)O2)[C@H](C)[C@@H](O[C@@H]2O[C@H](C)C[C@H](N(C)C)[C@H]2O)[C@](C)(O)C[C@@H](C)CN(CCCN(CCC#N)C(=O)NC(C)C)[C@H](C)[C@@H](O)[C@]1(C)O | 4 mg/L (≈ 4.3 µM) | ≤ 0.125 mg/L | 32 mg/L (≈ 34.4 µM) | > 64 mg/L | ≤ 0.125 mg/L | 32 mg/L (≈ 34.4 µM) | 32 mg/L (≈ 34.4 µM) | 0.5 mg/L (≈ 0.537 µM) | 4 mg/L (≈ 4.3 µM) | 64 mg/L (≈ 68.8 µM) | 16 mg/L (≈ 17.2 µM)
5 | CC[C@H]1OC(=O)[C@H](C)[C@@H](O[C@H]2C[C@@](C)(OC)[C@@H](O)[C@H](C)O2)[C@H](C)[C@@H](O[C@@H]2O[C@H](C)C[C@H](N(C)C)[C@H]2O)[C@](C)(O)C[C@@H](C)CN(C)[C@H](C)[C@@H](O)[C@]1(C)O [AZITHROMYCIN] | 0.5 mg/L (≈ 0.668 µM) | ≤ 0.125 mg/L | 8 mg/L (≈ 10.7 µM) | 64 mg/L (≈ 85.4 µM) | ≤ 0.125 mg/L | 8 mg/L (≈ 10.7 µM) | 4 mg/L (≈ 5.34 µM) | ≤ 0.125 mg/L | 1 mg/L (≈ 1.34 µM) | 8 mg/L (≈ 10.7 µM) | 2 mg/L (≈ 2.67 µM)
6 | CC[C@H]1OC(=O)[C@H](C)[C@@H](O[C@H]2C[C@@](C)(OC)[C@@H](O)[C@H](C)O2)[C@H](C)[C@@H](O[C@@H]2O[C@H](C)C[C@H](N(C)C)[C@H]2O)[C@](C)(O)C[C@@H](C)CN(CCCN(CCC#N)C(=O)Nc2ccc3ccccc3c2)[C@H](C)[C@@H](O)[C@]1(C)O | 1 mg/L (≈ 0.986 µM) | ≤ 0.125 mg/L | 16 mg/L (≈ 15.8 µM) | 32 mg/L (≈ 31.5 µM) | ≤ 0.125 mg/L | 16 mg/L (≈ 15.8 µM) | 8 mg/L (≈ 7.89 µM) | 1 mg/L (≈ 0.986 µM) | 2 mg/L (≈ 1.97 µM) | 16 mg/L (≈ 15.8 µM) | 32 mg/L (≈ 31.5 µM)
7 | CC[C@H]1OC(=O)[C@H](C)[C@@H](O[C@H]2C[C@@](C)(OC)[C@@H](O)[C@H](C)O2)[C@H](C)[C@@H](O[C@@H]2O[C@H](C)C[C@H](N(C)C)[C@H]2O)[C@](C)(O)C[C@@H](C)CN(CCCNC(=O)Nc2ccc3ccccc3c2)[C@H](C)[C@@H](O)[C@]1(C)O | 1 mg/L (≈ 1.04 µM) | ≤ 0.125 mg/L | 4 mg/L (≈ 4.16 µM) | 16 mg/L (≈ 16.6 µM) | ≤ 0.125 mg/L | 2 mg/L (≈ 2.08 µM) | 4 mg/L (≈ 4.16 µM) | 0.25 mg/L (≈ 0.26 µM) | 2 mg/L (≈ 2.08 µM) | 8 mg/L (≈ 8.32 µM) | 16 mg/L (≈ 16.6 µM)
8 | CC[C@H]1OC(=O)[C@H](C)[C@@H](O[C@H]2C[C@@](C)(OC)[C@@H](O)[C@H](C)O2)[C@H](C)[C@@H](O[C@@H]2O[C@H](C)C[C@H](N(C)C)[C@H]2O)[C@](C)(O)C[C@@H](C)CN(CCCN(CCC#N)C(=O)NCc2ccccc2)[C@H](C)[C@@H](O)[C@]1(C)O | 2 mg/L (≈ 2.04 µM) | ≤ 0.125 mg/L | 16 mg/L (≈ 16.4 µM) | 64 mg/L (≈ 65.4 µM) | ≤ 0.125 mg/L | 16 mg/L (≈ 16.4 µM) | 8 mg/L (≈ 8.18 µM) | 0.5 mg/L (≈ 0.511 µM) | 4 mg/L (≈ 4.09 µM) | 32 mg/L (≈ 32.7 µM) | 8 mg/L (≈ 8.18 µM)
9 | CC[C@H]1OC(=O)[C@H](C)[C@@H](O[C@H]2C[C@@](C)(OC)[C@@H](O)[C@H](C)O2)[C@H](C)[C@@H](O[C@@H]2O[C@H](C)C[C@H](N(C)C)[C@H]2O)[C@](C)(O)C[C@@H](C)CN(CCCNC(=S)NCc2ccccc2)[C@H](C)[C@@H](O)[C@]1(C)O | 0.5 mg/L (≈ 0.531 µM) | ≤ 0.125 mg/L | 8 mg/L (≈ 8.5 µM) | 64 mg/L (≈ 68 µM) | ≤ 0.125 mg/L | 4 mg/L (≈ 4.25 µM) | 4 mg/L (≈ 4.25 µM) | 1 mg/L (≈ 1.06 µM) | 2 mg/L (≈ 2.12 µM) | 8 mg/L (≈ 8.5 µM) | 16 mg/L (≈ 17 µM)
10 | CC[C@H]1OC(=O)[C@H](C)[C@@H](O[C@H]2C[C@@](C)(OC)[C@@H](O)[C@H](C)O2)[C@H](C)[C@@H](O[C@@H]2O[C@H](C)C[C@H](N(C)C)[C@H]2O)[C@](C)(O)C[C@@H](C)CN(CCCN(CCC#N)C(=S)NCCCc2ccccc2)[C@H](C)[C@@H](O)[C@]1(C)O | 1 mg/L (≈ 0.978 µM) | ≤ 0.125 mg/L | 32 mg/L (≈ 31.3 µM) | 32 mg/L (≈ 31.3 µM) | ≤ 0.125 mg/L | 8 mg/L (≈ 7.82 µM) | 16 mg/L (≈ 15.6 µM) | 4 mg/L (≈ 3.91 µM) | 4 mg/L (≈ 3.91 µM) | 16 mg/L (≈ 15.6 µM) | 16 mg/L (≈ 15.6 µM)
11 | CC[C@H]1OC(=O)[C@H](C)[C@@H](O[C@H]2C[C@@](C)(OC)[C@@H](O)[C@H](C)O2)[C@H](C)[C@@H](O[C@@H]2O[C@H](C)C[C@H](N(C)C)[C@H]2O)[C@](C)(O)C[C@@H](C)CN(CCCN(CCC#N)C(=S)Nc2cccc3ccccc23)[C@H](C)[C@@H](O)[C@]1(C)O | 4 mg/L (≈ 3.88 µM) | ≤ 0.125 mg/L | 16 mg/L (≈ 15.5 µM) | 64 mg/L (≈ 62.1 µM) | ≤ 0.125 mg/L | 32 mg/L (≈ 31.1 µM) | 32 mg/L (≈ 31.1 µM) | 4 mg/L (≈ 3.88 µM) | 8 mg/L (≈ 7.76 µM) | 32 mg/L (≈ 31.1 µM) | 8 mg/L (≈ 7.76 µM)

— ChEMBL document CHEMBL1153576, “Novel ureas and thioureas of 15-membered azalides with antibacterial activity against key respiratory pathogens” (Eur J Med Chem, 2009)
